The values that follow come from ChEMBL document CHEMBL3108729, “Design, synthesis and anticonvulsant evaluation of N-(benzo[d]thiazol-2-ylcarbamoyl)-2-methyl-4-oxoquinazoline-3(4H)-carbothioamide derivatives: a hybrid pharmacophore approach” (Eur J Med Chem, 2013).

For series [1], the system named is Mus musculus. Put plainly: Anticonvulsant activity in albino mouse assessed as protection against maximal electroshock-induced seizures at 300 mg/kg, ip measured after 4 hrs. In kind it is functional, organism-based. On the set-up: dose 300 mg/kg. (In general: In the maximal electroshock model the usual endpoint is tonic extension of the hind limbs.)
Series [2] relates to Mus musculus. Put plainly: Anticonvulsant activity in albino mouse assessed as protection against maximal electroshock-induced seizures at 300 mg/kg, ip measured after 0.5 hrs. Type of series: functional, organism-based. More on the design: dose 300 mg/kg.
Series [3] relates to Mus musculus. The series is described as follows: Anticonvulsant activity in ip dosed albino mouse assessed as protection against maximal electroshock-induced seizures after 4 hrs. In kind it is functional. The settings on record: read-out: MED.
The subject of series [4] is Mus musculus. The series is described as follows: Anticonvulsant activity in ip dosed albino mouse assessed as protection against maximal electroshock-induced seizures after 0.5 hrs. Type of series: functional. The settings on record: read-out: MED.
The subject of series [5] is Mus musculus. Put plainly: Neurotoxicity in ip dosed albino mouse after 4 hrs by rotorod test. The settings on record: in vivo. In kind it is toxicity, organism-based. The gist of the method: (§1)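 Swiss mice, four per dose, received 30, 100 or 300 mg/kg i.p. and were placed on a rotorod at 0.5 and 4 h. Neurotoxicity meant failure to keep balance for 1 min. The value reported is the minimum dose affecting half or more of the mice.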
Background: In the rotarod test animals must keep their balance on a rotating rod.

Series [6] deals with Mus musculus. The series is described as follows: Neurotoxicity in ip dosed albino mouse after 0.5 hrs by rotorod test. Type of series: toxicity, organism-based. The conditions noted are these: in vivo. A digest of the protocol:
as §1

Series [7] has as its system Mus musculus. The series is described as follows: Neurotoxicity in albino mouse at 300 mg/kg, ip after 4 hrs by rotorod test. Type of series: toxicity, organism-based. The settings on record: in vivo. On the set-up: dose 300 mg/kg, route intraperitoneal. The gist of the method:
as §1

The subject of series [8] is Mus musculus. Put plainly: Neurotoxicity in albino mouse at 300 mg/kg, ip after 0.5 hrs by rotorod test. The conditions noted are these: in vivo. Type of series: toxicity, organism-based. More on the design: dose 300 mg/kg, route intraperitoneal. A digest of the protocol:
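Swiss mice (25–30 g), four per dose, got 30, 100 or 300 mg/kg i.p. and were checked on the rotorod at 0.5 and 4 h. Motor impairment meant failure to keep equilibrium on the rod for 1 min. The value is the minimum dose at which half or more of the mice were impaired.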

For series [9], the system named is Rattus norvegicus. The series is described as follows: Anticonvulsant activity in Wistar rat assessed as inhibition of GABA-induced seizures measuring minimum GABA level per 100 mg whole brain required for 50 % inhibition at 30 mg/kg, ip as single dose measured after 2 hrs (reference value: 46.4 +/- 5.50 ug/100 mg brain). In kind it is functional. The settings on record: route intraperitoneal.

Series [10] concerns Rattus norvegicus. The series is described as follows: Anticonvulsant activity in Wistar rat assessed as inhibition of GABA-induced seizures measuring minimum GABA level per 100 mg whole brain required for 50 % inhibition at 30 mg/kg, po for 7 days (reference value: 51.5 +/- 2.60 ug/100 mg brain). Type of series: functional. A digest of the protocol: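 Adult Wistar rats in groups of six were dosed orally at 30 mg/kg for 7 days. Whole-brain GABA was then measured enzymatically in ethanol extracts as µg/100 mg tissue. Values are mean ± SEM of six rats versus control (Student's t test).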

Calls of active or inactive are those of the source. The rule behind the calls is not given here.

`Cc1ccc2nc(NC(=O)NC(=S)n3c(C)nc4cc(F)ccc4c3=O)sc2c1`: the outcome in the series on Mus musculus [1] and in the series with Mus musculus [2] was inactive.
As to `Cc1nc2cc(Cl)ccc2c(=O)n1C(=S)NC(=O)Nc1nc2ccc(F)cc2s1`, the minimal effective dose in the series on Mus musculus [3] and with Mus musculus [4] was 300 mg/kg each time.
In the case of `Cc1nc2ccccc2c(=O)n1C(=S)NC(=O)Nc1nc2ccc(O)cc2s1`, the result in the series with Mus musculus [1] and in the series with Mus musculus [2] was inactive.
On to `Cc1nc2cc(Cl)ccc2c(=O)n1C(=S)NC(=O)Nc1nc2ccc(Br)cc2s1`, for which, in the series with Mus musculus [1], the result was inactive. In addition, the MTC in the series with Mus musculus [5] and in the series on Mus musculus [6] was 300 mg/kg throughout. The minimal effective dose in the series on Mus musculus [4] was found to be 100 mg/kg.
As for `Cc1ccc2nc(NC(=O)NC(=S)n3c(C)nc4cc(Cl)ccc4c3=O)sc2c1`, the result in the series with Mus musculus [1] and in the series with Mus musculus [2] was inactive.
For the compound `Cc1nc2cc(F)ccc2c(=O)n1C(=S)NC(=O)Nc1nc2c(Br)cccc2s1`, the result with Mus musculus [1] was inactive. In addition, in the series on Mus musculus [7], the Activity entry is recorded as “Non-toxic”. In addition, the minimal effective dose with Mus musculus [4] came out at 300 mg/kg. The compound further had an MTC in the series on Mus musculus [6] of 300 mg/kg.
`Cc1nc2cc(F)ccc2c(=O)n1C(=S)NC(=O)Nc1nc2c(Cl)cccc2s1`: the result with Mus musculus [1] was inactive. Also, the Activity entry in the series on Mus musculus [7] is reported as “Non-toxic”. The minimal effective dose with Mus musculus [4] came to 300 mg/kg. In addition, in the series with Mus musculus [6], the MTC came to 300 mg/kg.
With `Cc1nc2cc(F)ccc2c(=O)n1C(=S)NC(=O)Nc1nc2ccc(OC(F)(F)F)cc2s1`, the minimal effective dose with Mus musculus [3] amounted to 300 mg/kg. The MTC in the series on Mus musculus [5] amounted to 300 mg/kg; in the series on Mus musculus [6], 100 mg/kg. Further, the result with Mus musculus [2] was inactive.
Take `Cc1nc2cc(F)ccc2c(=O)n1C(=S)NC(=O)Nc1nc2cc(Cl)ccc2s1`: the outcome with Mus musculus [1] was inactive. The values for the MTC in the series on Mus musculus [5] and in the series with Mus musculus [6] were 300 mg/kg and 100 mg/kg, respectively. Further, in the series with Mus musculus [4], the minimal effective dose stood at 300 mg/kg.
In the case of `COc1ccc2nc(NC(=O)NC(=S)n3c(C)nc4cc(Cl)ccc4c3=O)sc2c1`, the result in the series with Mus musculus [1] and with Mus musculus [2] was inactive.
`Cc1nc2cc(Cl)ccc2c(=O)n1C(=S)NC(=O)Nc1nc2c(Cl)cccc2s1`: the Activity entry with Mus musculus [8] was “Non-toxic”. In addition, in the series on Mus musculus [1], the outcome was inactive. Also, the MTC with Mus musculus [5] came to 300 mg/kg. The minimal effective dose in the series with Mus musculus [4] amounted to 300 mg/kg.
Turning to `Cc1nc2cc(Cl)ccc2c(=O)n1C(=S)NC(=O)Nc1nc2ccc(O)cc2s1`, the result with Mus musculus [1] and in the series with Mus musculus [2] was inactive.
Take `Cc1nc2ccccc2c(=O)n1C(=S)NC(=O)Nc1nc2c(Br)cccc2s1`: the outcome in the series with Mus musculus [1] and in the series with Mus musculus [2] was inactive.
For `CN1C(=O)CC(=O)N(c2ccccc2)c2cc(Cl)ccc21` [CLOBAZAM], the Activity with Rattus norvegicus [9] amounted to 101 µg. For the same compound, in the series with Rattus norvegicus [10], the GABA level is 110 µg/100 mg brain.
In the case of `Cc1nc2cc(Cl)ccc2c(=O)n1C(=S)NC(=O)Nc1nc2cc(Cl)ccc2s1`, the result in the series with Mus musculus [1] was inactive. For the same compound, in the series on Mus musculus [4], the minimal effective dose worked out at 300 mg/kg.
`Cc1nc2ccccc2c(=O)n1C(=S)NC(=O)Nc1nc2cc(Cl)ccc2s1`: the results for the minimal effective dose in the series on Mus musculus [3] and in the series with Mus musculus [4] were 300 mg/kg and 100 mg/kg, respectively. Also, the Activity result with Mus musculus [7] is on record as “Non-toxic”. This compound also returned an MTC in the series on Mus musculus [6] of 100 mg/kg.
